Data reported in ChEMBL document CHEMBL3745707 (Bioorg Med Chem, 2016).
The source made the active and inactive calls. The calls are words filed in the database; no cut-off is given here.

Experiments:
Tubulin (Bos taurus) [1] = target: T1, Tubulin (Bos taurus) (UniProt Q6B856+Q862L2+Q862F3); test: Inhibition of bovine MAP rich tubulin polymerization at 10 uM measured every 2 mins for 30 mins by UV-visible spectrophotometric analysis; assay type: protein assay
In short: (§1)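 MAP-rich bovine tubulin at 1.5 mg/mL in 80 mM PIPES pH 6.9, 1 mM GTP, 0.5 mM EGTA, 2 mM MgCl₂. Briefly preincubated with agent or DMSO, then polymerized at 37 °C in a spectrophotometer. Absorbance recorded every 2 min for 30 min; n = 3.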

SK-MEL-28 = test: cells; assay type: functional; conditions: Homo sapiens, SK-MEL-28, 72 h
K562 = test: cells; assay type: functional, cell-based; conditions: Homo sapiens, K562, 72 h
cells [2] = assay type: functional, U-87MG ATCC; conditions: Homo sapiens, U-87 MG, 72 h
cells [3] = assay type: functional; conditions: Homo sapiens, MIA PaCa-2, 72 h
U2OS [4] = test: cells; assay type: functional; conditions: Homo sapiens, 72 h
cells [5] = assay type: functional; conditions: Homo sapiens, Granta-519, 72 h
HeLa = test: cells; assay type: functional; conditions: Homo sapiens, 72 h
cells [6] = assay type: functional; conditions: Homo sapiens, SK-OV-3, 72 h
cells [7] = assay type: functional; conditions: Homo sapiens, COLO 205, 72 h
Raji = test: cells; assay type: functional; conditions: Homo sapiens, 72 h
NCI-H1975 = test: cells; assay type: functional; conditions: Homo sapiens, NCI-H1975, 72 h
A549 = test: cells; assay type: functional; conditions: Homo sapiens, A549, 72 h
MCF7 = test: cells; assay type: functional; conditions: Homo sapiens, MCF7, 72 h
cells [8] = assay type: functional, cell-based; conditions: Homo sapiens, DU-145, 72 h
cells [9] = assay type: functional; conditions: Homo sapiens, BT-474, 72 h
[10] = target: Ribosomal protein S6 kinase alpha-1 (Homo sapiens, UniProt Q15418); test: Inhibition of human RSK1 using [KKLNRTLSVA] as substrate
[11] = target: T2, Serine/threonine-protein kinase PLK2 (Homo sapiens, UniProt Q9NYY3); test: Inhibition of human recombinant PLK2 using recombinant dephosphorylated bovine alpha- casein as substrate after 30 mins by scintillation counting analysis in presence of gamma-32P-ATP
Target sequence in this assay (Q9NYY3 whole entry): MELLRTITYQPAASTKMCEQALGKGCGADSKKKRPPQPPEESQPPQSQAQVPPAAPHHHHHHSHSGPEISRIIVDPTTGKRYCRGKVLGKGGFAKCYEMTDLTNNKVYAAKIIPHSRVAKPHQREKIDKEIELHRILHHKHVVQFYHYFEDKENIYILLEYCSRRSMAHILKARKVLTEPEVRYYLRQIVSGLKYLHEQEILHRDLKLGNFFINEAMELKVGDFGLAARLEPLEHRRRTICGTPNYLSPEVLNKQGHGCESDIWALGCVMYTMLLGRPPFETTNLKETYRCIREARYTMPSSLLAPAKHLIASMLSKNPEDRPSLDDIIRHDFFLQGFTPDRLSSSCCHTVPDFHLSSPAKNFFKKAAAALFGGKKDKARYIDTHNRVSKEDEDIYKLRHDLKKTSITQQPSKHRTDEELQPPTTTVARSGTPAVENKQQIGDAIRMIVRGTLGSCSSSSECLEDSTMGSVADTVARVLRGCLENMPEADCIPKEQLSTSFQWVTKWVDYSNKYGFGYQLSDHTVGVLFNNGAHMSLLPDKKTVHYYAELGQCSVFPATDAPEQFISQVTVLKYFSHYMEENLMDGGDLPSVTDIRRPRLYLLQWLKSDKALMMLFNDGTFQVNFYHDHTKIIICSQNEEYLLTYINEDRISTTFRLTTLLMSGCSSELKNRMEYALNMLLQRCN

[12] = target: Fibroblast growth factor receptor 3 (Homo sapiens, UniProt P22607); test: Inhibition of human FGFR3 using poly[Glu:Tyr] (4:1) as substrate
Chain of Fibroblast growth factor receptor 3 (P22607 whole entry): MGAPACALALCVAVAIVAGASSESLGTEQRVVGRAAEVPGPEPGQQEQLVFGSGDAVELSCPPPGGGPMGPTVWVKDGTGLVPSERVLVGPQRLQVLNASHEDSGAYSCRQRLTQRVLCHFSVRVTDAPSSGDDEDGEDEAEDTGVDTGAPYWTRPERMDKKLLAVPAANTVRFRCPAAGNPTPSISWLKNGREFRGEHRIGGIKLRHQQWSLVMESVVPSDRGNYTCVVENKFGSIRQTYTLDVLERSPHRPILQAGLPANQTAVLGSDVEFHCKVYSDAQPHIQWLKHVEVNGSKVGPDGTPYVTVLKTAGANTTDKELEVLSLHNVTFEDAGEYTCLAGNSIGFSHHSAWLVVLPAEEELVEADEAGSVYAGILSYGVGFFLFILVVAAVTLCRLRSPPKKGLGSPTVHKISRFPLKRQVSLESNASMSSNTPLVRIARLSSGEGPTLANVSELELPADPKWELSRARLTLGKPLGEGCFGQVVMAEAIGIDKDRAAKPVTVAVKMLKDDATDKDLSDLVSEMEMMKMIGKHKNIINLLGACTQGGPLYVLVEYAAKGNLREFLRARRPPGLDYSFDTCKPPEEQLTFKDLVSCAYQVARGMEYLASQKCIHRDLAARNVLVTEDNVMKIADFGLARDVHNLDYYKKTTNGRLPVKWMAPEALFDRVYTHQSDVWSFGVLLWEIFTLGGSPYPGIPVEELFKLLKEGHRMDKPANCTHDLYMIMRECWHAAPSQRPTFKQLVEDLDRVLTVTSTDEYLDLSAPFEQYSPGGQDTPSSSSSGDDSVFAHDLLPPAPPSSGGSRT

[13] = target: Receptor-type tyrosine-protein kinase FLT3 (Homo sapiens, UniProt P36888); test: Inhibition of human FLT3 using [EAIYAAPFAKKK] as substrate
Chain of Receptor-type tyrosine-protein kinase FLT3 (P36888 whole entry): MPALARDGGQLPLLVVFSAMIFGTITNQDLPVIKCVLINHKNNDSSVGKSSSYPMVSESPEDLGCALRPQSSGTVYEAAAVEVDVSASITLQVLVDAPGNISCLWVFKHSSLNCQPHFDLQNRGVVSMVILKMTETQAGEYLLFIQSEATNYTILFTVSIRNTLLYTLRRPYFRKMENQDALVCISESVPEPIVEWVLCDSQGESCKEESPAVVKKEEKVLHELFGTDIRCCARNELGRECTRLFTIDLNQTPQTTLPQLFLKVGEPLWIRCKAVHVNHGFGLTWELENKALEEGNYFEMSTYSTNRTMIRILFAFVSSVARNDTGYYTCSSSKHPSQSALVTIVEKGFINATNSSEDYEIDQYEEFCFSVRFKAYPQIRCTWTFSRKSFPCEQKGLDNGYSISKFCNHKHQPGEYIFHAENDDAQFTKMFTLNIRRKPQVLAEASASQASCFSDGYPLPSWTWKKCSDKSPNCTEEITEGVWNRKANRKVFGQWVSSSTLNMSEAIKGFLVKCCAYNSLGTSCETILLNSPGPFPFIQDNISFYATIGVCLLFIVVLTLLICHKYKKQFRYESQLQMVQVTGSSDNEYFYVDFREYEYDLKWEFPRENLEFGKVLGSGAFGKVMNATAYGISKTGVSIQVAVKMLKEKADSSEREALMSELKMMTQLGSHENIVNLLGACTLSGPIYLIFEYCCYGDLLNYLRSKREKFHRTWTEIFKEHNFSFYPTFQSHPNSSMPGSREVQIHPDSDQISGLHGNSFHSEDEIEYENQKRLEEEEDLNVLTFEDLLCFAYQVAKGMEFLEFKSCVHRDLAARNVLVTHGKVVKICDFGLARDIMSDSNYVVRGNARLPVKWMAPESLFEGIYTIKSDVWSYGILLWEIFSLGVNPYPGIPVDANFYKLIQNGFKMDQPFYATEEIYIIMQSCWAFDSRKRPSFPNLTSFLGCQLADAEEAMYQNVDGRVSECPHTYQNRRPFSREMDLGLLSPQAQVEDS

Ephrin type-A receptor 6 = Ephrin type-A receptor 6 (Homo sapiens, UniProt Q9UF33); test: Inhibition of human EPHA6 using poly[Glu:Tyr] (4:1) as substrate
Chain of Ephrin type-A receptor 6 (Q9UF33 whole entry): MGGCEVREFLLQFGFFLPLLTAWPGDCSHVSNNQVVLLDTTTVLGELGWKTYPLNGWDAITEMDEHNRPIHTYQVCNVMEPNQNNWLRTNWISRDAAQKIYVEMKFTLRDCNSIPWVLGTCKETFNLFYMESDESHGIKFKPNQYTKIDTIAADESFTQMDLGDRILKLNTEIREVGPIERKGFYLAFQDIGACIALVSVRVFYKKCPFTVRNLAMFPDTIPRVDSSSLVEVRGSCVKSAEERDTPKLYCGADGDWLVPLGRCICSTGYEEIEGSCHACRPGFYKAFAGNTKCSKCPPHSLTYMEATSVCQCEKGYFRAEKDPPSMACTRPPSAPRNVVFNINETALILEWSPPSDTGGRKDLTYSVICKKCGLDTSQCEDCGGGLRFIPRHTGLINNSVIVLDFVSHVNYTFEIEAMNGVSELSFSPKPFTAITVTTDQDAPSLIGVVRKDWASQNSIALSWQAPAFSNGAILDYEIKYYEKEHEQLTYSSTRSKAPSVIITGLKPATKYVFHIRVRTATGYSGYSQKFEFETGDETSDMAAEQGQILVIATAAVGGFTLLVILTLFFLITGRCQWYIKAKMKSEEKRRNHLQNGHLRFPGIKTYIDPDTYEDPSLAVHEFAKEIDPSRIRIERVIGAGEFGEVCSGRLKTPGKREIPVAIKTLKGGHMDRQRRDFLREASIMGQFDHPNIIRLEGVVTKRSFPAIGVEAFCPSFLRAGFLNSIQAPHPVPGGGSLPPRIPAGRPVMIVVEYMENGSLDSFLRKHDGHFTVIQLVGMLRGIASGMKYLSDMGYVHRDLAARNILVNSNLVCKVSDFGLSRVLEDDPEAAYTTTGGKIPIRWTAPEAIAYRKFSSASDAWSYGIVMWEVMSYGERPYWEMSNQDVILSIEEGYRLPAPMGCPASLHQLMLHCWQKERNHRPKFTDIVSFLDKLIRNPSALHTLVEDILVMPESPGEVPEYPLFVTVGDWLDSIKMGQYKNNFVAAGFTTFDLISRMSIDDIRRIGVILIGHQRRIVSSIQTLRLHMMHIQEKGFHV

Mus musculus = test: Toxicity in NCR nu/nu mouse xenografted with human MDA-MB-231 cells assessed as change in body weight at 75 mg/kg, ip administered alternative day; assay type: organism-based; conditions: in vivo
[14] = target: TRAF2 and NCK-interacting protein kinase (Homo sapiens, UniProt Q9UKE5); test: Inhibition of human TNIK using [RLGRDKYKTLRQIRQ] as substrate
[15] = target: Mitogen-activated protein kinase 14 (Homo sapiens, UniProt Q16539); test: Inhibition of human P38alpha using MBP as substrate
[16] = target: T2, Serine/threonine-protein kinase PLK2
Target sequence in this assay (Q9NYY3 whole entry, looked up): as the sequence (Q9NYY3 whole entry) above

[17] = target: High affinity nerve growth factor receptor (Homo sapiens, UniProt P04629); test: Inhibition of human TRKA using poly[Glu:Tyr] (4:1) as substrate
[18] = target: Testis-specific serine/threonine-protein kinase 3 (Homo sapiens, UniProt Q96PN8); test: Inhibition of human TSSK3 using [KKKVSRSGLYRSPSMPENLNRPR] as substrate
Chain of Testis-specific serine/threonine-protein kinase 3 (Q96PN8 whole entry): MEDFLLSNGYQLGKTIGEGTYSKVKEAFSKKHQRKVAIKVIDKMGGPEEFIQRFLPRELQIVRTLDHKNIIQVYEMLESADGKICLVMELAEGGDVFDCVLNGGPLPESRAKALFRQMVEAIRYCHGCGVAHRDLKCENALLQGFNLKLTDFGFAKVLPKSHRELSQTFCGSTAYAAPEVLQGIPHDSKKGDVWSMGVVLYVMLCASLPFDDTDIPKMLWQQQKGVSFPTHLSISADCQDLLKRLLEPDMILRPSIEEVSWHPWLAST

[19] = target: Serine/threonine-protein kinase Nek9 (Homo sapiens, UniProt Q8TD19); test: Inhibition of human NEK9 using MBP as substrate
[20] = target: Cyclin-Y/Cyclin-dependent kinase 16 (Homo sapiens, UniProt Q00536); test: Inhibition of human CDK16/cyclin Y using RP protein as substrate; assay type: protein-complex assay
U2OS [21] = test: Induction of apoptosis in human U2OS cells assessed as increase in caspase 3/7 activity after 24 hrs by caspase Glo assay; assay type: functional, cell-based
In short: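 U2OS cells (DMEM, 10% FBS, 37 °C, 5% CO₂) plated at 1–3 × 10⁴ cells/well, left overnight, then exposed 24 h to increasing concentrations, with DMSO control. Caspase 3/7 activity read by Caspase-Glo luminescence; viability measured in parallel with Cell Titer Blue fluorescence.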

[22] = target: T2, Serine/threonine-protein kinase PLK2; test: Inhibition of human PLK2 using casein as substrate
Target sequence in this assay (Q9NYY3 whole entry): as the sequence (Q9NYY3 whole entry) above

[23] = target: Serine/threonine-protein kinase PLK1 (Homo sapiens) (UniProt P53350)
[24] = target: Serine/threonine-protein kinase Nek5 (Homo sapiens, UniProt Q6P3R8); test: Inhibition of human NEK5 using MBP as substrate
Chain of Serine/threonine-protein kinase Nek5 (Q6P3R8 whole entry): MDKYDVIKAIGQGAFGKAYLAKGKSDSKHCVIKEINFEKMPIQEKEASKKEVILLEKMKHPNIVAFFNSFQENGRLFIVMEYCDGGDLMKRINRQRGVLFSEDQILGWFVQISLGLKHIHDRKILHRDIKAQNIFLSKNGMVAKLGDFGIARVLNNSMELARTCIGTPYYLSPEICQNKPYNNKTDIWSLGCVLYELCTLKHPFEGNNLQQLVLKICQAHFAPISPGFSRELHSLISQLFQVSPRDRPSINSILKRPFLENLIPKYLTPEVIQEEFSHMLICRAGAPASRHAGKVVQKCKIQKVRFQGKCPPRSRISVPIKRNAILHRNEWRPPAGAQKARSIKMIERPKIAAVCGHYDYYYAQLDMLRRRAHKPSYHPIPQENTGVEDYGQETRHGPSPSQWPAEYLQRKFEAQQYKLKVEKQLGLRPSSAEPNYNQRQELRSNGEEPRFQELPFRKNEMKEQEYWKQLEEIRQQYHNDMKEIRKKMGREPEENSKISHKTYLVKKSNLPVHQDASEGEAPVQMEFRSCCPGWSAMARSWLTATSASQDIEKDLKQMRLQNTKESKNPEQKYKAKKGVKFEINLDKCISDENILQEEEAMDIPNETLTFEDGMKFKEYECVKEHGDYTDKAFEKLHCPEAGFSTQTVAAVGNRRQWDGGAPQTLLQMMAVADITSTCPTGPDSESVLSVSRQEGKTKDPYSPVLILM

[25] = target: Glycogen synthase kinase-3 alpha (Homo sapiens, UniProt P49840); test: Inhibition of human GSK3alpha using [YRRAAVPPSPSLSRHSSPHQ(pS)EDEEE] as substrate
[26] = target: Serine/threonine-protein kinase Nek2 (Homo sapiens, UniProt P51955); test: Inhibition of human NEK2 using MBP as substrate
Chain of Serine/threonine-protein kinase Nek2 (P51955 whole entry): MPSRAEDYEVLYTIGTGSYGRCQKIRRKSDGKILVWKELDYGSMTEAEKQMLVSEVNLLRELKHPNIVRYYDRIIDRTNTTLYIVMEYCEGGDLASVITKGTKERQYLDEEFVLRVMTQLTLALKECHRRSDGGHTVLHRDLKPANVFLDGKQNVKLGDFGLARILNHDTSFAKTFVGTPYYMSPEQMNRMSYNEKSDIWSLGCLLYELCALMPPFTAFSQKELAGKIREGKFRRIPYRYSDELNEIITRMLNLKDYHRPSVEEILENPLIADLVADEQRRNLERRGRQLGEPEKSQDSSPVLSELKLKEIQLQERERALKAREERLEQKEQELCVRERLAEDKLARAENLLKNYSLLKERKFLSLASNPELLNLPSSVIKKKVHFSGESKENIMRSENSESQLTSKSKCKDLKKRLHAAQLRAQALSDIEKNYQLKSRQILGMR

[27] = target: Serine/threonine-protein kinase Nek1 (Homo sapiens, UniProt Q96PY6); test: Inhibition of human NEK1 using MBP as substrate
[28] = target: Fibroblast growth factor receptor 1 (Homo sapiens, UniProt P11362); test: Inhibition of human FGFR1 using [KKKSPGEYVNIEFG] as substrate
Tubulin (Bos taurus) [29] = target: T1, Tubulin (Bos taurus); test: Inhibition of bovine MAP rich tubulin polymerization at 1 uM measured every 2 mins for 30 mins by UV-visible spectrophotometric analysis; assay type: protein assay; in short: as §1

Structure (SMILES)	inhibition (Tubulin (Bos taurus) [1])	GI50 (SK-MEL-28) [nM]	IC50 (K562) [nM]	GI50 (cells [2]) [nM]	GI50 (cells [3]) [nM]	GI50 (U2OS [4]) [nM]	GI50 (cells [5]) [nM]	GI50 (HeLa) [nM]	GI50 (cells [6]) [nM]	GI50 (cells [7]) [nM]	GI50 (Raji) [nM]	GI50 (NCI-H1975) [nM]	GI50 (A549) [nM]	GI50 (MCF7) [nM]	IC50 (cells [8]) [nM]	GI50 (cells [9]) [nM]	IC50 [11] [nM]	ΔTm [16] [°C]	Activity (U2OS [21])	also measured
Cn1c(=O)c(S(=O)(=O)c2ccc(OC(=O)CCCCC3SCC4NC(=O)NC43)cc2)cc2cnc(Nc3ccc4[nH]ccc4c3)nc21 (stereo not given)	Active	500	600	1000	100	350	500	500	400	500	400	750	2500	500	150	250	–	–	–	–
Cn1c(=O)c(S(=O)(=O)c2ccc(F)cc2F)cc2cnc(Nc3ccc4[nH]ccc4c3)nc21	inactive	–	–	–	–	–	–	–	–	–	–	–	–	–	–	–	310	4.1	Dose-dependent effect	IC50 [10]: > 5000 nM; IC50 [12]: > 5000 nM; IC50 [13]: > 5000 nM; IC50 (Ephrin type-A receptor 6): > 5000 nM; Activity (Mus musculus): Non-toxic; IC50 [14]: > 5000 nM; IC50 [15]: > 10000 nM; IC50 [17]: > 5000 nM; IC50 [18]: > 5000 nM; IC50 [19]: > 5000 nM; IC50 [20]: > 10000 nM; IC50 [22]: 374 nM; ΔTm [23]: 0.2 °C; IC50 [24]: 4420 nM; IC50 [25]: > 5000 nM; IC50 [26]: 1830 nM; IC50 [27]: 630 nM; IC50 [28]: > 5000 nM
CC[C@@H]1C(=O)N(C)c2cnc(Nc3ccc(C(=O)NC4CCN(C)CC4)cc3OC)nc2N1C1CCCC1	–	–	–	–	–	–	–	–	–	–	–	–	–	–	–	–	–	12.3	–	–
Cn1c(=O)c(S(=O)(=O)c2ccc(O)cc2)cc2cnc(Nc3ccc4[nH]ccc4c3)nc21	Active	500	100	1000	100	350	250	750	750	250	500	750	750	500	250	200	470	–	–	–
CC[C@]1(O)C[C@H]2CN(CCc3c([nH]c4ccccc34)[C@@](C(=O)OC)(c3cc4c(cc3OC)N(C=O)[C@H]3[C@@](O)(C(=O)OC)[C@H](OC(C)=O)[C@]5(CC)C=CCN6CC[C@]43[C@@H]65)C2)C1	–	–	–	–	–	–	–	–	–	–	–	–	–	–	–	–	–	–	–	inhibition (Tubulin (Bos taurus) [29]): Active
Cn1c(=O)c(S(=O)(=O)c2ccc(F)cc2)cc2cnc(Nc3ccc4[nH]ccc4c3)nc21	Active	300	200	400	75	55	60	75	200	200	100	100	200	250	300	200	1070	–	Dose-dependent effect	–
